Drawing on ChEMBL document CHEMBL2375304, “Synthesis and anticancer activity of novel 2-pyridyl hexahyrocyclooctathieno[2,3-d]pyrimidine derivatives” (2013), this text covers inhibition of growth for three molecules.

Common to all, as to type: functional
One assay has as its system A498. Briefly: Growth inhibition of human A498 cells at 10^-5 M after 48 hrs by Sulforhodamine B assay relative to control. As to conditions: A498, 48 h, read-out: GI. Put shortly:
(§1)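 Single-dose screen at 10⁻⁵ M. Cells are preincubated 24 h at 37 °C in 5% CO2, then exposed to the compound, diluted from a DMSO stock into medium with gentamicin, for 48 h. Adherent cells are fixed with cold TCA (final 10%) and suspension cells with TCA (final 16%). Cells are stained with 0.4% SRB in 1% acetic acid and bound dye is read at 515 nm. Percent growth inhibition is taken against control wells and time-zero plates.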
For orientation: The SRB assay estimates cell density from bound dye.

For another assay, the system named is U-251. Description: Growth inhibition of human U251 cells at 10^-5 M after 48 hrs by Sulforhodamine B assay relative to control. As to conditions: U-251, 48 h, read-out: GI. The method in brief:
(§2)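 Single-dose stage: compound tested at 10⁻⁵ M in the 49-cell-line panel. Cells grew 24 h at 37 °C, 5% CO₂ before drug addition. Drug stock was in DMSO at 400-fold, diluted in medium with gentamicin. After 48 h exposure, adherent cells were fixed with cold TCA (10% final) and stained with 0.4% SRB in 1% acetic acid. Dye was solubilized in 10 mM Tris, read at 515 nm. Growth percentage was taken relative to untreated control and time-zero plates.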

The subject of the next assay is NCI-H23. Briefly: Growth inhibition of human NCI-H23 cells at 10^-5 M after 48 hrs by Sulforhodamine B assay relative to control. As to conditions: NCI-H23, 48 h, read-out: GI. Put shortly:
(§3)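 Single-dose primary screen at 10⁻⁵ M across 49 lines. Cells were plated 24 h beforehand, with a TCA-fixed time-zero plate, then exposed 48 h at 37 °C, 5% CO2. Cells were fixed with cold TCA, stained with SRB and read at 515 nm. Percent growth was calculated against time-zero and untreated-control absorbances.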

The subject of the next assay is HCT-15. Description: Growth inhibition of human HCT15 cells at 10^-5 M after 48 hrs by Sulforhodamine B assay relative to control. As to conditions: HCT-15, 48 h, read-out: GI. Put shortly:
as §1

A further assay relates to CCRF-CEM. Briefly: Growth inhibition of human CCRF-CEM cells at 10^-5 M after 48 hrs by Sulforhodamine B assay relative to control. The following applies: read-out: GI. The method in brief: as §1
The next assay has as its system T47D. Description: Growth inhibition of human T47D cells at 10^-5 M after 48 hrs by Sulforhodamine B assay relative to control. The following applies: read-out: GI. The method in brief: as §2
For another assay, the system named is SNB-75. Briefly: Growth inhibition of human SNB75 cells at 10^-5 M after 48 hrs by Sulforhodamine B assay relative to control. The following applies: SNB-75, 48 h, read-out: GI. Put shortly: as §3
Another assay concerns SK-MEL-28. Description: Growth inhibition of human SK-MEL-28 cells at 10^-5 M after 48 hrs by Sulforhodamine B assay relative to control. The following applies: SK-MEL-28, 48 h, read-out: GI. Put shortly: as §3
In the next assay the test system is MDA-MB-435. Briefly: Growth inhibition of human MDA-MB-435 cells at 10^-5 M after 48 hrs by Sulforhodamine B assay relative to control. The following applies: MDA-MB-435, 48 h, read-out: GI. The method in brief:
as §1

For another assay, the system named is K562. Description: Growth inhibition of human K562 cells at 10^-5 M after 48 hrs by Sulforhodamine B assay relative to control. As to conditions: K562, 48 h, read-out: GI. The method in brief:
as §1

A further assay concerns UACC-62. Description: Growth inhibition of human UACC62 cells at 10^-5 M after 48 hrs by Sulforhodamine B assay relative to control. As to conditions: UACC-62, 48 h, read-out: GI. The method in brief:
as §2

In a further assay the test system is SN12C. Description: Growth inhibition of human SN12C cells at 10^-5 M after 48 hrs by Sulforhodamine B assay relative to control. As to conditions: read-out: GI. Put shortly: as §3
The next assay deals with Hs-578T. Description: Growth inhibition of human Hs578T cells at 10^-5 M after 48 hrs by Sulforhodamine B assay relative to control. The following applies: read-out: GI. The method in brief:
as §1

The test system of a further assay is LOX IMVI. Briefly: Growth inhibition of human LOXIMVI cells at 10^-5 M after 48 hrs by Sulforhodamine B assay relative to control. As to conditions: read-out: GI. Put shortly: as §1
The next assay deals with HT-29. Description: Growth inhibition of human HT-29 cells at 10^-5 M after 48 hrs by Sulforhodamine B assay relative to control. The following applies: HT-29, 48 h, read-out: GI. The method in brief: as §1
Another assay relates to SK-OV-3. Description: Growth inhibition of human SKOV3 cells at 10^-5 M after 48 hrs by Sulforhodamine B assay relative to control. As to conditions: SK-OV-3, 48 h, read-out: GI. Put shortly: as §3
In another assay the test system is COLO 205. Briefly: Growth inhibition of human COLO205 cells at 10^-5 M after 48 hrs by Sulforhodamine B assay relative to control. As to conditions: COLO 205, 48 h, read-out: GI. Put shortly: as §1

Consider `c1ccc(N2CCN(c3nc(-c4ccccn4)nc4sc5c(c34)CCCCCC5)CC2)cc1`, for which the inhibition of growth at 10 µM in the assay on A498 was 38.4%; in the assay with U-251 it was 37.1%; in the assay on NCI-H23 it was 37%; in the assay with HCT-15, 41.4%; in the assay with CCRF-CEM, 31%; in the assay with T47D it was 57.6%. Also, the inhibition of growth at 10 µM was 9.19% in the assay on SNB-75; 7.85% in the assay with SK-MEL-28; 34.2% in the assay with MDA-MB-435; 79.2% in the assay on K562; 41.2% in the assay with UACC-62; 28.9% in the assay with SN12C. In addition, the inhibition of growth at 10 µM stood at 6.17% in the assay on Hs-578T; 42.2% in the assay on LOX IMVI; 42% in the assay with HT-29; 12.6% with SK-OV-3; 26.3% with COLO 205.

On to `CN1CCN(c2nc(-c3ccccn3)nc3sc4c(c23)CCCCCC4)CC1`, for which the inhibition of growth at 10 µM in the assay with A498 amounted to 34.8%; in the assay on U-251 it was 8.31%; in the assay on NCI-H23 it was 16%; with HCT-15 it was 2.35%; in the assay on CCRF-CEM, 5.41%; in the assay on T47D it was 24.9%. Moreover, the inhibition of growth at 10 µM with SNB-75 is 14.4%; with SK-MEL-28, -5.08%; in the assay on MDA-MB-435, 4.89%; with K562, 20%; with UACC-62 it was 9.41%; in the assay on SN12C, 3.33%. The inhibition of growth at 10 µM in the assay on Hs-578T is 6.23%; in the assay with LOX IMVI, 4.93%; with HT-29 it was 5.9%; in the assay on SK-OV-3, -3.22%; in the assay on COLO 205 it was 0.37%.

For `c1cc(-c2nc(N3CCOCC3)c3c4c(sc3n2)CCCCCC4)ccn1`, the inhibition of growth at 10 µM in the assay on A498 was found to be 33.7%; in the assay on U-251, 21.9%; in the assay on NCI-H23, 8.29%; in the assay with HCT-15, 20.8%; in the assay with CCRF-CEM, 2.07%; in the assay on T47D it was 19.2%. In addition, the inhibition of growth at 10 µM is 0.97% in the assay with SNB-75; -7.03% with SK-MEL-28; 0.03% in the assay with MDA-MB-435; 29.3% in the assay on K562; 15.5% with UACC-62; 19.3% in the assay with SN12C. Further, the inhibition of growth at 10 µM was -13.3% in the assay on Hs-578T; 11.6% in the assay with LOX IMVI; 17.6% in the assay on HT-29; 0.61% in the assay on SK-OV-3; -0.84% with COLO 205.
